This note sets out measurements from ChEMBL document CHEMBL4261549 (Medchemcomm, 2017).

Calls of active or inactive are those of the source. The rule behind the calls is not given here. Where only a bound is given, the exact number is not on record here.

For series [1], the system named is PC-3. Nature of the series: Antiproliferative activity against human PC3 cells after 48 hrs by MTT assay. Format: functional, cell-based. The following applies: PC-3, 48 h. In outline: (§1)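 MTT dye-uptake viability assay; cells seeded at 2.5 × 10^3 per well, grown in RPMI 1640/DMEM with 10% FBS and penicillin/streptomycin at 37 °C, 5% CO2. Exposure to compounds for 48 h over 100 nM to 100 μM. IC50 versus untreated control, given as mean ± SD of three independent experiments.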
(In general: Tetrazolium dyes change colour on reduction, which living cells bring about.)

In another series the test system is HCT-116. Kind of series: Antiproliferative activity against human HCT116 cells after 48 hrs by MTT assay. Format: functional, cell-based. The following applies: HCT-116, 48 h. In outline: as §1
In a further series the test system is MCF7. Nature of the series: Antiproliferative activity against human MCF7 cells after 48 hrs by MTT assay. Format: functional, cell-based. The following applies: MCF7, 48 h. Summed up: as §1
The subject of the next series is BPH-1. Nature of the series: Antiproliferative activity against human BPH1 cells after 48 hrs by MTT assay. Format: cell-based. The following applies: BPH-1, 48 h.
Series [2] relates to PC-3. Kind of series: Antimigratory activity against human PC3 cells assessed as reduction in wound closure after 48 hrs by inverted microscopic assay. Format: functional, cell-based. The following applies: in the assay text read “24 hrs” for “48 hrs”. In outline: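 Scratch assay. PC-3 cells (5 × 10^5 per well) grown 24 h to a confluent monolayer, then serum-starved 24 h. Monolayer scratched with a pipette tip and washed, then treated in 1.0% serum medium with graded concentrations or DMSO for 24 h. Photographed at 20×. % wound closure = [1 – (area t1/area t0) × 100%].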

The subject of series [3] is PC-3. Nature of the series: Inhibition of VEGF-induced cell scattering in human PC3 cells at 2.5 to 4.5 uM after 24 to 48 hrs by inverted microscopic assay. The format is functional, cell-based. In outline: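 PC-3 cells seeded at 1000 per well and grown 3–4 days into discrete colonies. Stimulated with VEGF in growth medium with graded concentrations. After overnight (24 h) incubation, individual colonies observed by bright-field/inverted microscopy and photographed. Representative of three experiments.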

Series [4] relates to PC-3. Kind of series: Anti-invasive activity against human PC3 cells after 48 hrs by Boyden chamber assay. The format is functional, cell-based. Summed up:
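Matrigel (Boyden chamber) invasion kit used per manufacturer. PC-3 cells (1.2 × 10^6 per well) treated with graded concentrations or DMSO vehicle. Invaded cells counted per field and imaged at 20× magnification. Three independent experiments.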

The subject of series [5] is PC-3. Nature of the series: Inhibition of colony formation in human PC3 cells at 2.5 to 4.5 uM after 5 days by crystal violet staining based inverted microscopic assay. Format: functional, cell-based. Summed up: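 Clonogenic assay. PC-3 cells (1 × 10^3 per well) plated, medium replaced after 24 h, then exposed to graded concentrations or DMSO vehicle for 5 days. Colonies stained with crystal violet, counted randomly and imaged at 20×. Three independent experiments.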

Series [6] concerns PC-3. Nature of the series: Induction of mitochondrial membrane potential loss in human PC3 cells after 24 hrs by JC1 staining based fluorescence microscopic method. Format: functional, cell-based. In outline:
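Treated PC-3 cells (1 × 10^6 per well) washed with cold PBS and stained with JC-1 at 1 μM final for 30 min at 37 °C. Aggregates and monomers assessed by fluorescence microscopy.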

For series [7], the system named is PC-3. Nature of the series: Induction of apoptosis in human PC3 cells assessed as caspase-3/7 activation by caspase3/7-Glo assay. The format is functional, cell-based. Summed up: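 Cells seeded at 5 × 10^3 per well in 96-well plates for 24 h, then treated. Caspase-3/7 Glo reagent/substrate mix added for 25 min, and luminescence read.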
For series [8], the species on record is Homo sapiens. Nature of the series: Inhibition of PI3K/Akt signaling in human PC3 cells assessed as downregulation of NF-kB expression after 24 hrs by Western blot method. The format is cell-based. In outline:
(§2)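 PC-3 cells exposed to indicated concentrations or DMSO, then lysed. Equal protein amounts analysed by western blotting, with β-actin as loading control. Representative of three independent experiments.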
(In western blotting, separated proteins are transferred to a membrane and probed.)

In series [9] the target is RAC-alpha serine/threonine-protein kinase (Homo sapiens) (UniProt P31749). Kind of series: Inhibition of AKT phosphorylation in human PC3 cells at 2.5 to 4.5 uM after 24 hrs by Western blot method. Format: cell-based. Summed up:
as §2

The test system of series [10] is PC-3. Kind of series: Effect on total AKT protein expression in human PC3 cells at 2.5 to 4.5 uM after 24 hrs by Western blot method. Format: ADME, cell-based. The following applies: pc-3, 24 h. In outline:
as §2

The target of series [11] is Serine/threonine-protein kinase mTOR (Homo sapiens) (UniProt P42345). Kind of series: Inhibition of mTOR phosphorylation in human PC3 cells at 2.5 to 4.5 uM after 24 hrs by Western blot method. The format is cell-based. In outline:
as §2

The target is the same in series [12]. Kind of series: Inhibition of mTOR signaling in human PC3 cells assessed as reduction in S6K protein expression at 2.5 to 4.5 uM after 24 hrs by Western blot method. Format: cell-based. In outline: as §2
Series [13] concerns PC-3. Nature of the series: Effect on total mTOR protein expression in human PC3 cells at 2.5 to 4.5 uM after 24 hrs by Western blot method. The format is ADME, cell-based. The following applies: pc-3, 24 h. Summed up: as §2
Series [14] deals with PC-3. Nature of the series: Anti-invasive activity against human PC3 cells assessed as increase in TIMP1 protein expression after 24 hrs by Western blot method. The format is functional, cell-based. In outline: as §2
The species entered for series [15] is Homo sapiens. Kind of series: Inhibition of PI3K/Akt in human PC3 cells assessed as reduction in NF-kB dependant MMP2 activation after 48 hrs by gelatin zymographic method. The format is cell-based. Summed up:
(§3)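 Gelatin zymography. Subconfluent (70–80%) PC-3 cells in fresh medium incubated 48 h with increasing concentrations. Equal protein from conditioned media run on 7.5% SDS-PAGE containing 0.1% gelatin, 100 V, 3 h, 4 °C. Gels washed in 2% Triton X-100, incubated overnight at 37 °C in Tris-HCl pH 8.0/10 mM CaCl2 buffer, then Coomassie stained. BSA as loading control.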

The species named for series [16] is Homo sapiens. Nature of the series: Inhibition of PI3K/Akt in human PC3 cells assessed as reduction in NF-kB dependant MMP9 activation after 48 hrs by gelatin zymographic method. The format is cell-based. Summed up: as §3
The species named for series [17] is Homo sapiens. Nature of the series: Inhibition of PI3K/Akt in human PC3 cells assessed as downregulation of NF-kB dependant MMP2 protein expression at 2.5 to 4.5 uM after 24 hrs by Western blot method. Format: cell-based. Summed up: as §2
For series [18], the system named is PC-3. Kind of series: Inhibition of PI3K/Akt in human PC3 cells assessed as downregulation of NF-kB dependant MMP9 protein expression at 2.5 to 4.5 uM after 24 hrs by Western blot method. The format is functional, cell-based. Summed up: as §2
The test system of series [19] is PC-3. Nature of the series: Antimetastatic activity against human PC3 cells assessed as increase in E-cadherin protein expression at 2.5 to 4.5 uM after 24 hrs by Western blot method. Format: functional, cell-based. In outline:
as §2

Series [20] deals with PC-3. Nature of the series: Antimetastatic activity against human PC3 cells assessed as decrease in vimentin protein expression at 2.5 to 4.5 uM after 24 hrs by Western blot method. Format: functional, cell-based. Summed up: as §2

Sequence of RAC-alpha serine/threonine-protein kinase (Homo sapiens) (P31749 whole entry): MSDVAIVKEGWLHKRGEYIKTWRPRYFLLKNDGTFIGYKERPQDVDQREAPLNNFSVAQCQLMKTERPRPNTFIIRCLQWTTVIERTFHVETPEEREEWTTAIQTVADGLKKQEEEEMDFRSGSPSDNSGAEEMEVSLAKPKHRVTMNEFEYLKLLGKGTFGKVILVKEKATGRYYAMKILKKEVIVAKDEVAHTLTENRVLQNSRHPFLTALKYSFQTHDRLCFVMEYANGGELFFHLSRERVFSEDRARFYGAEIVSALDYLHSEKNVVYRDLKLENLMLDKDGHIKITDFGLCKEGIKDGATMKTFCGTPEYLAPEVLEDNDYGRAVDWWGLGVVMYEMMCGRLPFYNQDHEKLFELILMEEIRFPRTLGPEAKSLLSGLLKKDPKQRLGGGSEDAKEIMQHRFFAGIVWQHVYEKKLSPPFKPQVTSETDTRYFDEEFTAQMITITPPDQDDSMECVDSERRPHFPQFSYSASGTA

In general, IC50 refers to the concentration at which inhibition is half-maximal. Read a low IC50 as inhibition by little substance. As to `COc1cc(/C=C/C(C)=O)ccc1OCc1cn(-c2ccc([N+](=O)[O-])cc2)nn1`, the concentration for half-maximal inhibition (IC50) in the series on PC-3 [1] was 46.7 µM; with HCT-116, 96.3 µM; with MCF7, more than 100 µM.

`COc1cc(/C=C/C(C)=O)ccc1O` [DEHYDROZINGERONE]: the IC50 in the series with PC-3 [1] was 43.2 µM; in the series on HCT-116, 34.8 µM; with MCF7 it was 54.6 µM.

Take `COc1cc(/C=C/C(C)=O)ccc1OCc1cn(-c2c(Cl)cccc2Cl)nn1`: the concentration for half-maximal inhibition (IC50) in the series with PC-3 [1] is 3.07 µM; in the series on HCT-116, 2 µM; in the series on MCF7 it was 26.6 µM; in the series with BPH-1 it was more than 100 µM. In addition, the Activity entry in the series on PC-3 [2] is “Dose-dependent effect”; with PC-3 [4], “Dose-dependent effect”; in the series on PC-3 [6], “Dose-dependent effect”; with PC-3 [10], “Non-Toxic”; in the series on PC-3 [13], “Non-Toxic”; with PC-3 [14], “Dose-dependent effect”. In addition, the inhibition entry (in the series on PC-3 [3]; with PC-3 [5]; in [9]; in series [11]; in series [12]; in the series filed under Homo sapiens [17]) was “Active” in each case. Also, the inhibition entry in the series on PC-3 [18] was “Active”. Besides, the result in the series with PC-3 [7], in the series on PC-3 [19] and with PC-3 [20] was Active. Besides, the inhibition result in the series filed under Homo sapiens [8], in the series listed under Homo sapiens [15] and in the series listed under Homo sapiens [16] was “Dose-dependent effect” throughout.

Take `COc1cc(/C=C/C(C)=O)ccc1OCc1cn(-c2ccccc2Cl)nn1`: the figures for the IC50 in the series with PC-3 [1], in the series with HCT-116 and in the series with MCF7 were 48 µM, 39 µM and 2.19 µM, respectively.

In the case of `COc1cc(/C=C/C(C)=O)ccc1OCc1cn(-c2ccccc2)nn1`, the half-inhibitory concentration (IC50) in the series on PC-3 [1] was 78.6 µM; in the series with HCT-116 it was 67.3 µM; with MCF7, more than 100 µM.

As to `COc1cc(/C=C/C(C)=O)ccc1OCc1cn(-c2ccc(/N=N/c3ccccc3)cc2)nn1`, the concentration for half-maximal inhibition (IC50) is 42.1 µM in the series with PC-3 [1], more than 100 µM with HCT-116 and 75.9 µM in the series on MCF7.

For the compound `COc1cc(/C=C/C(C)=O)ccc1OCc1cn(-c2ccc(-c3ccccc3)cc2)nn1`, the IC50 in the series on PC-3 [1] was 56.8 µM; in the series on HCT-116, 65.2 µM; with MCF7, 65.4 µM.

As for `COc1ccc(-n2cc(COc3ccc(/C=C/C(C)=O)cc3OC)nn2)cc1`, the IC50 came out at 2.01 µM in the series on PC-3 [1], 21.3 µM in the series with HCT-116 and 33.7 µM in the series with MCF7.

With `COc1cc(/C=C/C(C)=O)ccc1OCc1cn(-c2ccccc2O)nn1`, the IC50 was 59.2 µM in the series on PC-3 [1], 76.4 µM in the series with HCT-116 and more than 100 µM in the series on MCF7.

On to `COc1cc(/C=C/C(C)=O)ccc1OCc1cn(-c2ccccc2OC)nn1`, for which the half-maximal inhibitory concentration (IC50) was 2.04 µM in the series on PC-3 [1], 25.7 µM in the series with HCT-116 and 29.1 µM with MCF7.

In the case of `COc1cc(/C=C/C(C)=O)ccc1OCc1cn(-c2ccc(C(F)(F)F)c(C(F)(F)F)c2)nn1`, the IC50 in the series with PC-3 [1] stood at 67.2 µM; with HCT-116, 57.8 µM; with MCF7, 87.4 µM.

For `C#CCOc1ccc(/C=C/C(C)=O)cc1OC`, the IC50 in the series on PC-3 [1] came out at 40.2 µM; in the series on HCT-116, 49.7 µM; in the series with MCF7, 65.4 µM.

Take `COc1cc(/C=C/C(C)=O)ccc1OCc1cn(-c2ccc(C)cc2)nn1`: the 50% inhibitory concentration (IC50) was 58.1 µM with PC-3 [1], 76.6 µM with HCT-116 and more than 100 µM in the series with MCF7.

With `COc1cccc(-n2cc(COc3ccc(/C=C/C(C)=O)cc3OC)nn2)c1`, the figures for the half-inhibitory concentration (IC50) in the series on PC-3 [1], in the series with HCT-116 and with MCF7 were 31.6 µM, 29.6 µM and 1.8 µM, respectively.

With `COc1cc(/C=C/C(C)=O)ccc1OCc1cn(-c2ccccc2CO)nn1`, the IC50 was 50.3 µM in the series with PC-3 [1], more than 100 µM with HCT-116 and 65.8 µM with MCF7.

In the case of `CCOC(=O)c1ccc(-n2cc(COc3ccc(/C=C/C(C)=O)cc3OC)nn2)cc1`, the IC50 is 59.2 µM in the series with PC-3 [1], 78.9 µM with HCT-116 and more than 100 µM in the series with MCF7.

With `COc1cc(/C=C/C(C)=O)ccc1OCc1cn(-c2c(F)cccc2F)nn1`, the figures for the IC50 in the series on PC-3 [1], in the series with HCT-116 and with MCF7 were 24.2 µM, 37.7 µM and 2.03 µM, respectively.

Turning to `COc1cc(/C=C/C(C)=O)ccc1OCc1cn(-c2ccc(C=O)cc2)nn1`, the 50% inhibitory concentration (IC50) in the series on PC-3 [1] came to 80.7 µM; in the series on HCT-116, 76.2 µM; in the series with MCF7, 86.4 µM.

Regarding `COc1cc(/C=C/C(C)=O)ccc1OCc1cn(-c2ccc(NC(=O)c3ccccc3)cc2)nn1`, the 50% inhibitory concentration (IC50) was 76.8 µM in the series on PC-3 [1], more than 100 µM in the series on HCT-116 and 86.7 µM in the series with MCF7.

As for `COc1cc(/C=C/C(C)=O)ccc1OCc1cn(-c2cc(F)cc(Br)c2)nn1`, the IC50 with PC-3 [1] is 56.9 µM; in the series with HCT-116 it was 45.4 µM; in the series with MCF7, 65.5 µM.
